Test results as given in ChEMBL document CHEMBL3860086, “Antivirulence C-Mannosides as Antibiotic-Sparing, Oral Therapeutics for Urinary Tract Infections” (J Med Chem, 2016).
Active and inactive are the calls of the source. The rule behind the calls is not given here.

Tests used:
[1] = target: Type 1 fimbrin D-mannose specific adhesin (Escherichia coli K-12) (UniProt P08191); test: Inhibition of Escherichia coli UTI89 FimH assessed as decrease in hemagglutination of guinea pig red blood cells after 4 to 18 hrs
Type 1 fimbrin D-mannose specific adhesin (Escherichia coli K-12), sequence (P08191 whole entry, the tested form may be a part): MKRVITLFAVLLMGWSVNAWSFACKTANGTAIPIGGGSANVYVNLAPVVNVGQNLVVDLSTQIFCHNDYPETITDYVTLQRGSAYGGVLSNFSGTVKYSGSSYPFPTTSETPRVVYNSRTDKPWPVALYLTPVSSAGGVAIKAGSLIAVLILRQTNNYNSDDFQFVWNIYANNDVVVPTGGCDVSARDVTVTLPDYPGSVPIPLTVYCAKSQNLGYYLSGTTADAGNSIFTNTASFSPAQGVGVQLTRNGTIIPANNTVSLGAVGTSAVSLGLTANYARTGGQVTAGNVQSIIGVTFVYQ
Method in brief: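 Hemagglutination inhibition with clinical UPEC strain UTI89 and guinea pig red blood cells, run per an earlier described protocol.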

[2] = target: Type 1 fimbrin D-mannose specific adhesin (Escherichia coli K-12) (UniProt P08191); test: Binding affinity to Escherichia coli UTI89 FimH lectin domain at 100 uM after 30 mins by SYPRO Orange-staining-based differential scanning fluorimetry
Method in brief: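 Thermal shift (DSF) binding with FimH lectin domain (FimHL) at 10 μM, with or without 100 μM mannoside; otherwise run per an earlier described method.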

Escherichia coli [3] = test: (§1) Antibacterial activity against Escherichia coli UTI89 with kanamycin cassette inserted in chromosome in C3H/HeN mouse acute cystitis model assessed as decrease in bacterial burden in urinary bladder at 25 mg/kg, po administered 30 mins prior to infection measured at 6 hrs post infection relative to control; format: functional
Method in brief: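 Female C3H/HeN mice (6–8 weeks) get 25 mg/kg mannoside by mouth in 10% cyclodextrin 30 min before infection. Infection is transurethral: 50 μL of 1–2 × 10^7 UTI89KAN under isoflurane. The inoculum is grown type 1-inducing (2 × 24 h static LB, 37 °C), washed and resuspended in PBS. At 6 h, bladders are homogenized, serially diluted and plated on LB with 50 μg/mL kanamycin for CFU.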

[4] = Drug uptake in C3H/HeN mouse urine at 50 mg/kg, po administered through gavage after 8 hrs by LC-MS/MS analysis; format: ADME, organism-based; details: read-out: Drug uptake
Method in brief: (§2)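 Mouse urine PK: C3H/HeN mice given 100 μL of 10 mg/mL mannoside in 10% cyclodextrin (50 mg/kg) by oral gavage. Urine sampled at several time points over 8 h and mannoside quantified by HPLC and mass spectrometry.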

[5] = Clearance in Sprague-Dawley rat at 3 mg/kg, iv after 5 mins to 24 hrs by LC-MS/MS analysis; format: ADME, organism-based; details: in vivo
Method in brief: (§3)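 Rat plasma PK: mannoside concentrations in plasma followed after either a 10 mg/kg oral dose or a 3 mg/kg intravenous dose.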

[6] = Ratio of drug level in C3H/HeN mouse urine to EC90 for Escherichia coli UTI89 FimH-mediated hemagglutination of guinea pig red blood cells
[7] = Ratio of drug level in C3H/HeN mouse urine to IC50 for Escherichia coli UTI89 FimH-mediated biofilm formation
Escherichia coli [8] = test: as §1, with “mouse chronic” for “mouse acute”, “administered 14 days post” for “administered 30 mins prior to”, “at 12” for “at 6”, “post dose” for “post infection”; format: functional
Method in brief: (§4)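 Female C3H/HeN mice (6–8 weeks) are infected transurethrally under isoflurane with 1–2 × 10^8 UTI89KAN (type 1-induced, PBS-washed) in 50 μL. Urine titers at day 12 select chronic infection (≥10^5). At 2 weeks, mice get oral gavage of 100 μL mannoside in 10% cyclodextrin. At set times, bladders are homogenized, serially diluted and plated on kanamycin LB for CFU.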

[9] = Half life in liver microsomes (unknown origin); format: ADME
[10] = Volume of distribution at steady state in Sprague-Dawley rat at 3 mg/kg, iv after 5 mins to 24 hrs by LC-MS/MS analysis; format: ADME, organism-based; details: in vivo; method in brief: as §3
[11] = Oral bioavailability in Sprague-Dawley rat at 10 mg/kg after 15 mins to 24 hrs by LC-MS/MS analysis; format: ADME, organism-based; details: in vivo; method in brief: as §3
[12] = Half life in simulated gut fluid (unknown origin); format: ADME
Method in brief: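 Stability is measured in simulated gut fluid at pH 1.2.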

Escherichia coli [13] = test: as §1, with “chronic” for “acute”, “50” for “25”, “14 days post” for “30 mins prior to”, “dose (reference value: 10^7 CFU)” for “infection relative to control”; format: functional; method in brief: as §4
[14] = Drug uptake in C3H/HeN mouse urine at 50 mg/kg, po administered through gavage after 1 hr by LC-MS/MS analysis; format: ADME, organism-based; details: in vivo; method in brief: as §2
Escherichia coli [15] = test: as §1, with “chronic” for “acute”, “50” for “25”, “14 days post” for “30 mins prior to”, “12” for “6”, “dose (reference value: 10^7 CFU)” for “infection relative to control”; format: functional; method in brief: as §4
Escherichia coli [16] = test: as §1, with “chronic” for “acute”, “50” for “25”, “14 days post” for “30 mins prior to”, “2” for “6”, “dose (reference value: 10^7 CFU)” for “infection relative to control”; format: functional; method in brief: as §4

CNC(=O)c1cccc(-c2ccc(C[C@H]3O[C@H](CO)[C@@H](O)[C@H](O)[C@@H]3O)cc2)c1
EC90 [1]: 1 µM

Cc1cc(-c2ccc3c(c2)C(=O)NCC3)ccc1O[C@H]1O[C@H](CO)[C@@H](O)[C@H](O)[C@@H]1O
EC90 [1]: 0.032 µM | Tm [2]: 75 °C

CNC(=O)c1cccc(-c2ccc([C@@H](O)[C@H]3O[C@H](CO)[C@@H](O)[C@H](O)[C@@H]3O)cc2)c1
EC90 [1]: 0.25 µM | Tm [2]: 72.8 °C

Cc1cc(-c2cccc3cnccc23)ccc1[C@@H](O)[C@H]1O[C@H](CO)[C@@H](O)[C@H](O)[C@@H]1O
EC90 [1]: 0.125 µM | Tm [2]: 74.6 °C

Cc1cc(-c2ccc3ccnc(N)c3c2)ccc1[C@@H](O)[C@H]1O[C@H](CO)[C@@H](O)[C@H](O)[C@@H]1O
Activity (Escherichia coli [3]): Active | EC90 [1]: 0.006 µM | Tm [2]: 77.7 °C

Cc1cc(-c2ccc3ccnc(N)c3c2)ccc1O[C@H]1O[C@H](CO)[C@@H](O)[C@H](O)[C@@H]1O
EC90 [1]: 0.02 µM | Tm [2]: 75.1 °C

CNC(=O)c1cccc(-c2ccc([C@@H](O)[C@H]3O[C@H](CO)[C@@H](O)[C@H](O)[C@@H]3O)c(C)c2)c1
concentration at 8 h [4]: 50 µM | clearance [5]: 34.9 mL/min/kg | Ratio [6]: 1600 | EC90 [1]: 0.031 µM | Tm [2]: 75.4 °C | Ratio [7]: > 10 | fold change (FC) (Escherichia coli [8]): 3

CNC(=O)c1cccc(-c2ccc(O[C@H]3O[C@H](CO)[C@@H](O)[C@H](O)[C@@H]3O)cc2)c1
EC90 [1]: 0.5 µM | Tm [2]: 73.2 °C

CNC(=O)c1cccc(-c2ccc([C@H](O)[C@H]3O[C@H](CO)[C@@H](O)[C@H](O)[C@@H]3O)c(C)c2)c1
EC90 [1]: 24 µM | Tm [2]: 66.4 °C

Cc1cc(-c2ccc3cc[nH]c(=O)c3c2)ccc1O[C@H]1O[C@H](CO)[C@@H](O)[C@H](O)[C@@H]1O
clearance [5]: 408 mL/min/kg | fold change (FC) (Escherichia coli [3]): 2 | half-life [9]: > 2 h | Vdss [10]: 6.7 L | EC90 [1]: 0.031 µM | Tm [2]: 75.4 °C | F [11]: 7% | half-life [12]: > 2 h

OC[C@H]1O[C@H](n2cc(-c3ccccc3)nn2)[C@@H](O)[C@@H](O)[C@@H]1O
EC90 [1]: 32 µM

CNC(=O)c1cccc(-c2ccc(O[C@H]3O[C@H](COP(=O)(O)O)[C@@H](O)[C@H](O)[C@@H]3O)c(C)c2)c1
Activity (Escherichia coli [3]): Active

CNC(=O)c1cc(C(=O)NC)cc(-c2ccc(O[C@H]3O[C@H](CO)[C@@H](O)[C@H](O)[C@@H]3O)c(C)c2)c1
Activity (Escherichia coli [13]): 10000 CFU | half-life [9]: > 2 h | EC90 [1]: 0.016 µM | Ratio [7]: > 10 | Activity (Escherichia coli [8]): Active | Drug uptake [14]: Active | Activity (Escherichia coli [15]): 100000 CFU | Activity (Escherichia coli [16]): 100000 CFU | half-life [12]: > 2 h

COC(=O)c1cccc(-c2ccc(N[C@H]3O[C@H](CO)[C@@H](O)[C@H](O)[C@@H]3O)cc2)c1
EC90 [1]: 4 µM

Cc1cc(-c2ccc3cc[nH]c(=O)c3c2)ccc1[C@@H](O)[C@H]1O[C@H](CO)[C@@H](O)[C@H](O)[C@@H]1O
fold change (FC) (Escherichia coli [3]): 2 | EC90 [1]: 0.008 µM | Tm [2]: 77.5 °C

Cc1cc(-c2cccc3cnccc23)ccc1O[C@H]1O[C@H](CO)[C@@H](O)[C@H](O)[C@@H]1O
EC90 [1]: 0.062 µM | Tm [2]: 75 °C

O=C(NC[C@H]1O[C@H](CO)[C@@H](O)[C@H](O)[C@@H]1O)c1ccc(Br)cc1
EC90 [1]: 16 µM

CNC(=O)c1cccc(-c2ccc(O[C@H]3O[C@H](COC(C)=O)[C@@H](OC(C)=O)[C@H](OC(C)=O)[C@@H]3OC(C)=O)c(C)c2)c1
concentration at 8 h [4]: 20 µM | Activity (Escherichia coli [3]): Active | Ratio [7]: > 10 | Activity (Escherichia coli [8]): Active

Cc1cc(-c2ccc3c(c2)C(=O)NCC3)ccc1[C@@H](O)[C@H]1O[C@H](CO)[C@@H](O)[C@H](O)[C@@H]1O
Activity (Escherichia coli [3]): Active | EC90 [1]: 0.006 µM | Tm [2]: 76.5 °C

CNC(=O)c1cccc(-c2ccc(O[C@H]3O[C@H](CO)[C@@H](O)[C@H](O)[C@@H]3O)c(C)c2)c1
concentration at 8 h [4]: 1 µM | clearance [5]: 98.4 mL/min/kg | EC90 [1]: 0.062 µM | Tm [2]: 74.5 °C | Ratio [7]: > 10 | Drug uptake [14]: Active

CNC(=O)c1cccc(-c2ccc([C@H](O)[C@H]3O[C@H](CO)[C@@H](O)[C@H](O)[C@@H]3O)cc2)c1
EC90 [1]: 24 µM | Tm [2]: 67.2 °C

COC(=O)c1cccc(-c2ccc(S[C@H]3O[C@H](CO)[C@@H](O)[C@H](O)[C@@H]3O)cc2)c1
EC90 [1]: 4 µM

COC(=O)c1cccc(-c2ccc(NC(=O)[C@H]3O[C@H](CO)[C@@H](O)[C@H](O)[C@@H]3O)cc2)c1
EC90 [1]: 16 µM

CNC(=O)c1cccc(-c2ccc(C[C@H]3O[C@H](CO)[C@@H](O)[C@H](O)[C@@H]3O)c(C)c2)c1
EC90 [1]: 2 µM
